Assay results gathered from unrelated publications.
Each line is one published result; the experiments were not run side by side.
Target: Vascular endothelial growth factor receptor 3 (FLT4, Homo sapiens, UniProt P35916)

| SMILES | assay | setting | remaining binding [%] |
| --- | --- | --- | --- |
| CCc1ccccc1C(=O)Nc1n[nH]c2c(C)c(F)c(C3C(C#N)=C(C)N(C)C(C)=C3C#N)cc12 | cell-free assay, competition with immobilised ligand | 1 µM | 85 |
| c1cnn2ncc(-c3ccnc(N4CCC45COC5)n3)c2c1 | binding | 1 µM | 92 |
| CC(C)CC(=O)N1CCc2nc(-c3ccc(Br)cc3)nc(N(C)Cc3ccccc3)c2C1 | cell-free assay, competition with immobilised ligand | 0.1 µM | 100 |
| CN(CCCC(F)(F)F)c1nccc(-c2cnn3ncccc23)n1 | binding | 1 µM | 100 |
| CNCc1ccccc1-c1csc([C@H](C)Nc2nc(C)nc3cc(OC)c(OC)cc23)c1 | cell-free assay, competition with immobilised ligand | 1 µM | 100 |
| C[C@@H](c1ccc(-n2cnc3c(N)ncnc32)cc1)N1CCc2nn(C)c(Cc3ccccc3)c2C1=O | binding, competition with immobilised ligand | 0.1 µM | 91 |
| Cc1nc(C2CCN(C(=O)c3ccc(OC(F)(F)F)cc3N)CC2)c2ncc(N3CCN(C)CC3)cc2n1 | cell-free assay, competition with immobilised ligand | 1 µM | 75 |
| Cc1cnc(Nc2ccc(C(=O)N3CCC(N4CCCC4)CC3)cc2)nc1-c1cc2ccccc2s1 | binding, competition with immobilised ligand | 1 µM | 0.4 |
| N#Cc1ccc(Nc2ccc3[nH]c(=O)[nH]c3c2)c(Cl)c1 | cell-free assay, competition with immobilised ligand | 1 µM | 100 |
| C[C@@H]1CCN(c2nccc(-c3cnn4ncccc34)n2)C1 | binding | 1 µM | 100 |
| COc1ncc2cc3ccccc3nc2c1C#N | cell-free assay, competition with immobilised ligand | 5 µM | 96 |
| O=C(NCCCN1CCOCC1)c1ccc(Nc2ncc(Cl)c(-c3ccc(Cl)s3)n2)cc1 | binding, competition with immobilised ligand | 1 µM | 0.7 |
| CN(C)c1ncc(F)c(-c2cnn3ncccc23)n1 | binding | 1 µM | 86 |
| O=C(c1ccc(Nc2nccc(-c3cc4ccccc4s3)n2)cc1)N1CCC(N2CCCC2)CC1 | binding, competition with immobilised ligand | 1 µM | 30 |
| N[C@H]1CCN(c2nccc(-c3cnn4ncccc34)n2)C1 | binding | 1 µM | 92 |
| C=CC(=O)Nc1cccc(CN2C(=O)N(c3c(Cl)c(OC)cc(OC)c3Cl)Cc3cnc(NCCCCN(CC)CC)nc32)c1 | cell-free assay, competition with immobilised ligand | 10 µM | 0.2 |
| O=C(Nc1c[nH]nc1C(=O)NC1CCNCC1)c1cc(F)cc(F)c1 | binding, competition with immobilised ligand | 1 µM | 100 |
| Cc1cnn2ncc(-c3ccnc(N(C)C)n3)c2c1 | binding | 1 µM | 100 |
| CCS(=O)(=O)c1cc2cc(C[C@](O)(CC(C)(C)c3ccc(F)cc3C(N)=O)C(F)(F)F)[nH]c2cn1 | cell-free assay, competition with immobilised ligand | 1 µM | 95 |
| COc1cnc(Nc2cccc(S(N)(=O)=O)c2)nc1N1CCN(c2ccccc2)CC1 | binding, competition with immobilised ligand | 1 µM | 85 |
| C[C@@H]1CN(c2cc(-c3nn(C)c4ccc(OC5(C)CC5)cc34)ncn2)C[C@H](C)O1 | cell-free assay, competition with immobilised ligand | 1 µM | 85 |
| CCN1CCN(Cc2ccc(C(=O)Nc3ccc(C)c(Oc4ccc5c(c4)CC(=O)N5)c3)cc2C(F)(F)F)CC1 | binding, competition with immobilised ligand | 1 µM | 100 |
